The values that follow come from ChEMBL document CHEMBL3425488, “Novel histone deacetylase inhibitors induce growth arrest, apoptosis, and differentiation in sarcoma cancer stem cells” (J Med Chem, 2015).

Calls of active or inactive are those of the source. The rule behind the calls is not given here.

One assay concerns MG-63. In words: Cytotoxicity against human MG63 cells assessed as cell viability at 10 to 100 uM after 72 hrs by MTT assay. The format is functional, cell-based. The gist of the method:
(§1)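 Sarcosphere-derived CSC cultures exposed 72 h to concentrations from 100 μM down to 0.1 μM. Viability compared with DMSO-only treated cells. IC50 calculated by linear regression.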

The subject of the next assay is RD. In words: Cytotoxicity against human RD cells assessed as cell viability at 10 to 100 uM after 72 hrs by MTT assay. It counts as functional, cell-based.
A further assay deals with SK-ES1. In words: Cytotoxicity against human SK-ES-1 cells assessed as cell viability at 10 to 100 uM after 72 hrs by MTT assay. It counts as functional, cell-based. Put shortly: as §1
(In general: Tetrazolium dyes change colour on reduction, which living cells bring about.)

In a further assay the test system is HOS. In words: Cytotoxicity against HOS cells assessed as cell viability at 10 to 100 uM after 72 hrs by MTT assay. It counts as functional, cell-based. The note with it: Homo sapiens.
The test system of the next assay is A673. In words: Cytotoxicity against human A673 cells assessed as cell viability at 10 to 100 uM after 72 hrs by MTT assay. The format is functional, cell-based. Put shortly:
as §1

The test system of the next assay is A204. Description: Cytotoxicity against human A204 cells assessed as cell viability at 10 to 100 uM after 72 hrs by MTT assay. The format is functional, cell-based.
Assay [1] can be described thus: Cytotoxicity against human MG63 cells assessed as inhibition of cell viability after 72 hrs by MTT assay. The format is functional, MG-63. The gist of the method:
(§2)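 Stem-like cells were taken from sarcosphere cultures and exposed for 72 h to concentrations from 100 μM down to 0.1 μM. Viability was compared with cells given DMSO vehicle alone. IC50 was calculated by linear regression of the dose-response curves.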

Assay [2] can be described thus: Cytotoxicity against human SK-ES-1 cells assessed as inhibition of cell viability after 72 hrs by MTT assay. It counts as functional, SK-ES1. The gist of the method:
as §2

As to `O=c1nc2oc3ccc4ccccc4c3cc-2c(=O)n1-c1ccccc1`, the result with MG-63, with RD, with SK-ES1, in the assay on HOS, in the assay with A673 and in the assay on A204 was Active.

Take `Cn1c(/C=C/C(=O)NO)ccc1/C=C/C(=O)c1cccc(F)c1`: the figures for the INH in assay [1] and in assay [2] were 38.3 µM and 50.7 µM, respectively.
